Assay results: ChEMBL document CHEMBL3596119, “Synthesis and biological characterization of a promising F-18 PET tracer for vesicular acetylcholine transporter” (Bioorg Med Chem, 2015); call rule not given here

How the values were obtained:
Muscle tissue [1] = test: Biodistribution in Sprague-Dawley rat muscle at 2.2 MBq/120 uL, iv after 60 mins by gamma counting; format: ADME, organism-based; details: in vivo, 1 h
In short: (§1)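 Adult male SD rats, isoflurane (2-3%)/oxygen anesthesia, tail-vein injection of ~2.2 MBq/120 μL tracer in 10% ethanol in saline; euthanized under anesthesia at the stated time (n = 4 per time point). Brain dissected into regions, remainder kept for total brain; organs, blood, bone collected and weighed, gamma-counted against a standard dilution of injectate; %ID/g calculated.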

Rattus norvegicus [2] = test: Biodistribution in Sprague-Dawley rat fat at 2.2 MBq/120 uL, iv after 60 mins by gamma counting; format: ADME, organism-based, Adipose tissue; details: in vivo, 1 h; in short: as §1
Pancreas [3] = test: Biodistribution in Sprague-Dawley rat pancreas at 2.2 MBq/120 uL, iv after 60 mins by gamma counting; format: ADME, organism-based; details: in vivo, 1 h; in short: as §1
Spleen [4] = test: Biodistribution in Sprague-Dawley rat spleen at 2.2 MBq/120 uL, iv after 60 mins by gamma counting; format: ADME, organism-based; details: in vivo, 1 h; in short: as §1
Kidney [5] = test: Biodistribution in Sprague-Dawley rat kidney at 2.2 MBq/120 uL, iv after 60 mins by gamma counting; format: ADME, organism-based; details: in vivo, 1 h; in short: as §1
Liver [6] = test: Biodistribution in Sprague-Dawley rat liver at 2.2 MBq/120 uL, iv after 60 mins by gamma counting; format: ADME, organism-based; details: in vivo, 1 h; in short: as §1
Bone [7] = test: Biodistribution in Sprague-Dawley rat bone at 2.2 MBq/120 uL, iv after 60 mins by gamma counting; format: ADME, organism-based, Bone element; details: in vivo, 1 h; in short: as §1
Rattus norvegicus [8] = test: Biodistribution in Sprague-Dawley rat total brain at 2.2 MBq/120 uL, iv after 60 mins by gamma counting; format: ADME, organism-based; details: in vivo, 1 h
In short: (§2)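 Injected by tail vein in 10% ethanol in saline into adult male SD rats under 2-3% isoflurane/oxygen anesthesia. Rats were killed under anesthesia, n = 4 per time point. Total brain and other tissues were weighed and gamma-counted against a standard dilution of the injectate. Values are %ID/g.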

Blood [9] = test: Biodistribution in Sprague-Dawley rat blood at 2.2 MBq/120 uL, iv after 120 mins by gamma counting; format: ADME, organism-based; details: in vivo, 2 h; in short: as §1
Heart [10] = test: Biodistribution in Sprague-Dawley rat heart at 2.2 MBq/120 uL, iv after 120 mins by gamma counting; format: ADME, organism-based; details: in vivo, 2 h; in short: as §1
Lung [11] = test: Biodistribution in Sprague-Dawley rat lung at 2.2 MBq/120 uL, iv after 120 mins by gamma counting; format: ADME, organism-based; details: in vivo, 2 h; in short: as §1
Rattus norvegicus [12] = test: Biodistribution in Sprague-Dawley rat fat at 2.2 MBq/120 uL, iv after 120 mins by gamma counting; format: ADME, organism-based, Adipose tissue; details: in vivo, 2 h; in short: as §1
Spleen [13] = test: Biodistribution in Sprague-Dawley rat spleen at 2.2 MBq/120 uL, iv after 120 mins by gamma counting; format: ADME, organism-based; details: in vivo, 2 h; in short: as §1
Bone [14] = test: Biodistribution in Sprague-Dawley rat bone at 2.2 MBq/120 uL, iv after 120 mins by gamma counting; format: ADME, organism-based, Bone element; details: in vivo, 2 h; in short: as §1
Rattus norvegicus [15] = test: Biodistribution in Sprague-Dawley rat total brain at 2.2 MBq/120 uL, iv after 120 mins by gamma counting; format: ADME, organism-based; details: in vivo, 2 h; in short: as §1
Striatum [16] = test: Biodistribution in Sprague-Dawley rat striatum at 2.2 MBq/120 uL, iv after 5 mins by gamma counting; format: ADME, organism-based; details: in vivo; in short: as §1
Thalamus = test: Biodistribution in Sprague-Dawley rat thalamus at 2.2 MBq/120 uL, iv after 5 mins by gamma counting; format: ADME, organism-based; details: in vivo; in short: as §1
Striatum [17] = test: Biodistribution in Sprague-Dawley rat striatum at 2.2 MBq/120 uL, iv after 30 mins by gamma counting; format: ADME, organism-based; details: in vivo, 0.5 h; in short: as §1
Striatum [18] = test: Biodistribution in Sprague-Dawley rat striatum at 2.2 MBq/120 uL, iv after 60 mins by gamma counting; format: ADME, organism-based; details: in vivo, 1 h; in short: as §1
Striatum [19] = test: Biodistribution in Sprague-Dawley rat striatum at 2.2 MBq/120 uL, iv after 120 mins by gamma counting; format: ADME, organism-based; details: in vivo, 2 h; in short: as §1
[20] = Drug uptake in cynomolgus monkey striatum at 296 to 410 MBq administered via venous catheter after 120 mins by microPET imaging; format: ADME, Macaca fascicularis; details: in vivo, iv, 2 h
In short: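 Male cynomolgus monkeys (6-8 kg) were fasted 12 h, induced with ketamine/glycopyrrolate i.m., then kept on 0.75-2.0% isoflurane at 37 °C. After a transmission scan for attenuation correction, a 2 h dynamic microPET scan was acquired. Framing was 3×1, 4×2, 3×3, 20×5 min. Striatal uptake was read as SUV from time-activity curves, with cerebellum as reference.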

Plasma [21] = test: Retention time in monkey plasma assessed as radioactivity at 15 to 106 MBq after 5 to 60 mins by HPLC analysis; format: ADME, cell-free, Macaca mulatta; details: rhesus monkey
Plasma [22] = test: Drug metabolism in Sprague-Dawley rat plasma assessed as radioactivity at 15 to 106 MBq, iv after 5 to 60 mins by HPLC analysis; format: ADME, organism-based
Blood [23] = test: Biodistribution in Sprague-Dawley rat blood at 2.2 MBq/120 uL, iv after 5 mins by gamma counting; format: ADME, organism-based; details: in vivo; in short: as §1
Heart [24] = test: Biodistribution in Sprague-Dawley rat heart at 2.2 MBq/120 uL, iv after 5 mins by gamma counting; format: ADME, organism-based; details: in vivo; in short: as §1
Lung [25] = test: Biodistribution in Sprague-Dawley rat lung at 2.2 MBq/120 uL, iv after 5 mins by gamma counting; format: ADME, organism-based; details: in vivo; in short: as §1
Muscle tissue [26] = test: Biodistribution in Sprague-Dawley rat muscle at 2.2 MBq/120 uL, iv after 5 mins by gamma counting; format: ADME, organism-based; details: in vivo; in short: as §1
Rattus norvegicus [27] = test: Biodistribution in Sprague-Dawley rat fat at 2.2 MBq/120 uL, iv after 5 mins by gamma counting; format: ADME, organism-based, Adipose tissue; details: in vivo; in short: as §1
Pancreas [28] = test: Biodistribution in Sprague-Dawley rat pancreas at 2.2 MBq/120 uL, iv after 5 mins by gamma counting; format: ADME, organism-based; details: in vivo; in short: as §1
Spleen [29] = test: Biodistribution in Sprague-Dawley rat spleen at 2.2 MBq/120 uL, iv after 5 mins by gamma counting; format: ADME, organism-based; details: in vivo; in short: as §1
Kidney [30] = test: Biodistribution in Sprague-Dawley rat kidney at 2.2 MBq/120 uL, iv after 5 mins by gamma counting; format: ADME, organism-based; details: in vivo; in short: as §1
Liver [31] = test: Biodistribution in Sprague-Dawley rat liver at 2.2 MBq/120 uL, iv after 5 mins by gamma counting; format: ADME, organism-based; details: in vivo; in short: as §1
Blood [32] = test: Biodistribution in Sprague-Dawley rat blood at 2.2 MBq/120 uL, iv after 30 mins by gamma counting; format: ADME, organism-based; details: in vivo, 0.5 h; in short: as §1
Heart [33] = test: Biodistribution in Sprague-Dawley rat heart at 2.2 MBq/120 uL, iv after 30 mins by gamma counting; format: ADME, organism-based; details: in vivo, 0.5 h; in short: as §1
Lung [34] = test: Biodistribution in Sprague-Dawley rat lung at 2.2 MBq/120 uL, iv after 30 mins by gamma counting; format: ADME, organism-based; details: in vivo, 0.5 h; in short: as §1
Muscle tissue [35] = test: Biodistribution in Sprague-Dawley rat muscle at 2.2 MBq/120 uL, iv after 30 mins by gamma counting; format: ADME, organism-based; details: in vivo, 0.5 h; in short: as §1
Pancreas [36] = test: Biodistribution in Sprague-Dawley rat pancreas at 2.2 MBq/120 uL, iv after 30 mins by gamma counting; format: ADME, organism-based; details: in vivo, 0.5 h; in short: as §1
Liver [37] = test: Biodistribution in Sprague-Dawley rat liver at 2.2 MBq/120 uL, iv after 30 mins by gamma counting; format: ADME, organism-based; details: in vivo, 0.5 h; in short: as §1
Bone [38] = test: Biodistribution in Sprague-Dawley rat bone at 2.2 MBq/120 uL, iv after 30 mins by gamma counting; format: ADME, organism-based, Bone element; details: in vivo, 0.5 h; in short: as §1
Rattus norvegicus [39] = test: Biodistribution in Sprague-Dawley rat total brain at 2.2 MBq/120 uL, iv after 30 mins by gamma counting; format: ADME, organism-based; details: in vivo, 0.5 h; in short: as §2
Blood [40] = test: Biodistribution in Sprague-Dawley rat blood at 2.2 MBq/120 uL, iv after 60 mins by gamma counting; format: ADME, organism-based; details: in vivo, 1 h; in short: as §1
Heart [41] = test: Biodistribution in Sprague-Dawley rat heart at 2.2 MBq/120 uL, iv after 60 mins by gamma counting; format: ADME, organism-based; details: in vivo, 1 h; in short: as §1

Drug uptake (Muscle tissue [1]): 0.253 % ID/g
Drug uptake (Rattus norvegicus [2]): 0.548 % ID/g
Drug uptake (Pancreas [3]): 1.324 % ID/g
Drug uptake (Spleen [4]): 0.505 % ID/g
Drug uptake (Kidney [5]): 0.604 % ID/g
Drug uptake (Liver [6]): 0.456 % ID/g
Drug uptake (Bone [7]): 0.403 % ID/g
Drug uptake (Rattus norvegicus [8]): 0.425 % ID/g
Drug uptake (Blood [9]): 0.356 % ID/g
Drug uptake (Heart [10]): 0.336 % ID/g
Drug uptake (Lung [11]): 0.551 % ID/g
Drug uptake (Rattus norvegicus [12]): 0.56 % ID/g
Drug uptake (Spleen [13]): 0.376 % ID/g
Drug uptake (Bone [14]): 0.537 % ID/g
Drug uptake (Rattus norvegicus [15]): 0.409 % ID/g
Drug uptake (Striatum [16]): 0.782 % ID/g
Drug uptake (Thalamus): 0.691 % ID/g
Drug uptake (Striatum [17]): 0.886 % ID/g
Drug uptake (Striatum [18]): 0.819 % ID/g
Drug uptake (Striatum [19]): 0.761 % ID/g
Drug uptake [20]: Not Active
Retention_time (Plasma [21]): 9 min
Drug metabolism (Plasma [22]): metabolite_detected
Drug uptake (Blood [23]): 0.209 % ID/g
Drug uptake (Heart [24]): 0.706 % ID/g
Drug uptake (Lung [25]): 2.255 % ID/g
Drug uptake (Muscle tissue [26]): 0.171 % ID/g
Drug uptake (Rattus norvegicus [27]): 0.144 % ID/g
Drug uptake (Pancreas [28]): 1.202 % ID/g
Drug uptake (Spleen [29]): 1.265 % ID/g
Drug uptake (Kidney [30]): 2.363 % ID/g
Drug uptake (Liver [31]): 1.065 % ID/g
Drug uptake (Blood [32]): 0.27 % ID/g
Drug uptake (Heart [33]): 0.39 % ID/g
Drug uptake (Lung [34]): 0.973 % ID/g
Drug uptake (Muscle tissue [35]): 0.258 % ID/g
Drug uptake (Pancreas [36]): 1.2 % ID/g
Drug uptake (Liver [37]): 0.523 % ID/g
Drug uptake (Bone [38]): 0.369 % ID/g
Drug uptake (Rattus norvegicus [39]): 0.482 % ID/g
Drug uptake (Blood [40]): 0.338 % ID/g
Drug uptake (Heart [41]): 0.357 % ID/g
SMILES: O=C(c1ccc(F)cc1)C1CCN(C2Cc3c(cccc3OCC[18F])CC2O)CC1 (single isomer, unassigned; (-))
